Source: ChEMBL document CHEMBL1125115 (J Med Chem, 1990)
Square brackets hold non-standard residues; d marks the D form. Peptide text beside a SMILES is read from it. GABA = NCCCC(=O)O

Columns and labels:
[1] = molecular target: Substance-P receptor (Cavia porcellus) (UniProt P30547); experiment: Antagonistic activity against the highly selective tachykinin receptor 1 in guinea pig ileum; type: functional, tissue-based
[2] = molecular target: T1, Substance-K receptor (Rattus norvegicus) (UniProt P16610); experiment: Antagonistic activity against the highly selective tachykinin receptor 2 in rat colon muscularis mucosae; type: functional
T1 sequence (whole entry): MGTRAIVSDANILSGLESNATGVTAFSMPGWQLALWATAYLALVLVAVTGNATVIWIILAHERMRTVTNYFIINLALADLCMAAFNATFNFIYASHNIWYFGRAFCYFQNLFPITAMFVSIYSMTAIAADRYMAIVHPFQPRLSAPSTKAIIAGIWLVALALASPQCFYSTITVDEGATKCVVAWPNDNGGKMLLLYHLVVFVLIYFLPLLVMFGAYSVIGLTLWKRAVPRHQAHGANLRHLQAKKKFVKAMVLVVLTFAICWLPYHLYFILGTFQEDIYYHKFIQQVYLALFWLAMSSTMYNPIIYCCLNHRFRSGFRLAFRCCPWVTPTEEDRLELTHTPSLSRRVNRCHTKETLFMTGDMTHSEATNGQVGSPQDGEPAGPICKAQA
How it was run: (§1)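 Rat colon muscularis mucosae, isotonic contractions at 35 °C with atropine, mepyramine, methysergide, indomethacin (1 µM each). Dose ratio from rightward shift of agonist concentration-response curve with antagonist present; pKB = log[DR - 1] - log[B], B = molar antagonist concentration.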

[3] = molecular target: T1, Substance-K receptor (Rattus norvegicus); experiment: Antagonistic activity at tachykinin receptor 2 in the rat colon muscularis mucosae; C= Partial agonist; type: functional; conditions: filed as partial agonist; how it was run: as §1
Substance-K receptor = molecular target: T2, Substance-K receptor (Rattus norvegicus, UniProt P16610); experiment: Agonist activity was measured at neurokinin-2 receptor in the rat colon muscularis mucosae; type: functional, tissue-based, Muscularis mucosa
T2 sequence (P16610 whole entry): T1 sequence (whole entry)
How it was run: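 Rat colon muscularis mucosae strip (NK-2); isotonic contractions at 35 °C with atropine, mepyramine, methysergide and indomethacin (each 1 µM). Equipotent molar ratios converted to EC50 using mean EC50 of standard agonist.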

Substance-P receptor = Substance-P receptor (Cavia porcellus, UniProt P30547); experiment: Agonistic activity at neurokinin-1 (NK-1) receptor in guinea pig ileum longitudinal smooth muscle; type: functional, tissue-based
How it was run: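 Guinea pig ileum longitudinal smooth muscle-myenteric plexus strip (NK-1); isotonic contractions at 35 °C with atropine, mepyramine, methysergide and indomethacin (each 1 µM). Equipotent molar ratios converted to EC50 using mean EC50 of standard agonist.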

Substance-P receptor (Cavia porcellus), sequence (P30547 whole entry): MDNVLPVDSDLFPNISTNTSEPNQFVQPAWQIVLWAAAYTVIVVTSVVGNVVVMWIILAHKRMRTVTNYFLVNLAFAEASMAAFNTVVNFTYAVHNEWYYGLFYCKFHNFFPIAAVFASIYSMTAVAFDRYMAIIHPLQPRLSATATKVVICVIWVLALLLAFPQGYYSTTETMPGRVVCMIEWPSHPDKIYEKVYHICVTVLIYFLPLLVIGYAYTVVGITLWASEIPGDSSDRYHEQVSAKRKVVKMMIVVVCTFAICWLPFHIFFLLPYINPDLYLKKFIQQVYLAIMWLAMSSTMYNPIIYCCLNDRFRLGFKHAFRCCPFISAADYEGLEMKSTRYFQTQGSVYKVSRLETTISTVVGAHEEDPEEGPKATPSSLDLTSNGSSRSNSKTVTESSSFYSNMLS
Substance-P receptor, sequence (P30547 whole entry): as above

| pKB [1] | pKB [2] | pKB [3] | EC50 (Substance-K receptor) [µM] | EC50 (Substance-P receptor) [µM] | SMILES |
| --- | --- | --- | --- | --- | --- |
| 6.62 | 5.27 |  |  |  | CC(C)C[C@@H](C(=O)NC(Cc1c[nH]c2ccccc12)C(N)=O)N1CCC2(CCCN2C(=O)[C@H](Cc2ccccc2)NC(=O)[C@H](Cc2ccccc2)NC(=O)CCCN)C1=O (stereo partly specified) |
| 6.43 | 5.86 |  |  |  | CC(C)C[C@@H](C(=O)N[C@H](CC1CCCCC1)C(N)=O)N1CCC2(CCCN2C(=O)[C@H](Cc2ccccc2)NC(=O)[C@H](Cc2ccccc2)NC(=O)CCCN)C1=O (stereo partly specified) |
| 5.6 |  | Partial agonist |  |  | CSCC[C@H](NC(=O)[C@H](CC(C)C)N1CCC2(CCCN2C(=O)[C@H](Cc2ccccc2)NC(=O)[C@H](Cc2ccccc2)NC(=O)CCCN)C1=O)C(N)=O (stereo partly specified) |
| < 4.5 | < 4.5 |  |  |  | CNC(=O)[C@H](CC(C)C)N1CCC2(CCCN2C(=O)[C@H](Cc2ccccc2)NC(=O)[C@H](Cc2ccccc2)NC(=O)CCCN)C1=O (stereo partly specified) |
|  |  |  | > 16 | 4.38 | CC(C)C[C@H](NC(=O)CNC(=O)[C@H](Cc1ccccc1)NC(=O)[C@H](Cc1ccccc1)NC(=O)CCCN)C(=O)N[C@@H](Cc1c[nH]c2ccccc12)C(N)=O (H-[GABA]FFGLW-NH2) |
| 6.28 | 5.36 |  |  |  | CC(C)C[C@@H](C(=O)N[C@H](Cc1ccccc1)C(N)=O)N1CCC2(CCCN2C(=O)[C@H](Cc2ccccc2)NC(=O)[C@H](Cc2ccccc2)NC(=O)CCCN)C1=O (stereo partly specified) |
| 6.64 | 5.84 |  |  |  | CC(C)C[C@@H](C(=O)NC(CCc1ccccc1)C(N)=O)N1CCC2(CCCN2C(=O)[C@H](Cc2ccccc2)NC(=O)[C@H](Cc2ccccc2)NC(=O)CCCN)C1=O (stereo partly specified) |
| 5.66 | < 4.5 |  |  |  | CSCC[C@@H](NC(=O)[C@H](CC(C)C)N1CCC2(CCCN2C(=O)[C@H](Cc2ccccc2)NC(=O)[C@H](Cc2ccccc2)NC(=O)CCCN)C1=O)C(N)=O (stereo partly specified) |
